Values after ≈ are worked out from the molar mass of the structure shown. Values joined by “and” are separate entries in the source; they are usually repeats but may differ in a detail not shown here. Equal values may be shown once.
Experiments:
Tubulin = test: Inhibition of tubulin polymerization; type: functional
In short: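 Glutamate-driven assembly: purified tubulin 1.0 mg/mL (10 μM) in 1.0 M monosodium glutamate pH 6.6, 1.0 mM MgCl2, 4% (v/v) DMSO, preincubated with drug 15 min at 37 °C, chilled, GTP added, then warmed 0→37 °C in cuvettes with turbidity read-out. IC50 = drug level halving extent of polymerization, obtained graphically in triplicate experiments.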

L1210 [1] = test: In vitro inhibition of L1210 murine leukemia cells by using MTT assay in cell culture; type: functional, cell-based; conditions: Mus musculus
In short: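 L1210 murine leukemia cells in culture; cytotoxicity measured by MTT assay, reported as IC50 in μg/mL.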

L1210 [2] = test: In vivo inhibition of L1210 murine leukemia cells in mice (ip) at a dose of 50 mg/kg; type: functional, Mus musculus
In short: (§1)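 L1210 murine leukemia in mice: tumor cells inoculated ip, drug injected ip one day later; efficacy expressed as % T/C at the stated dose.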

L1210 [3] = test: In vivo inhibition of L1210 murine leukemia cells in mice (ip) at a dose of 100 mg/kg; type: functional, Mus musculus; in short: as §1
L1210 [4] = test: In vivo inhibition of L1210 murine leukemia cells in mice (ip) at a dose of 200 mg/kg; type: functional, Mus musculus; in short: as §1
L1210 [5] = test: In vivo inhibition of L1210 murine leukemia cells in mice (ip) at a dose of 12 mg/kg; type: functional, Mus musculus; in short: as §1
L1210 [6] = test: In vivo inhibition of L1210 murine leukemia cells in mice (ip) at a dose of 25 mg/kg; type: functional, Mus musculus; in short: as §1
L1210 [7] = test: (§2) Antitumor activity against murine leukemia P388 cells was determined after (ip) administration of a dose of 120 mg/kg; type: functional, Mus musculus
P388 [8] = test: as §2; type: functional, Mus musculus
[9] = Antitumor activity against murine sarcoma M531 cells was determined after (ip) administration of a dose of 240 mg/kg, ip; type: functional, Mus musculus; conditions: route intraperitoneal
MX1 [10] = test: Antitumor activity against human mammary tumor xenograft MX-1(SRC) cells was determined after (ip) administration of a dose of 60 mg/kg; type: functional
L1210 [11] = test: (§3) Antitumor activity against […] was determined after (ip) administration of a dose of 60 mg/kg; type: functional, Mus musculus
P388 [12] = test: as §3; type: functional, Mus musculus
[13] = Antitumor activity against murine melanoma B16 cells was determined after (ip) administration of a dose of 200 mg/kg, ip; type: functional, Mus musculus; conditions: route intraperitoneal
[14] = Antitumor activity against murine melanoma B16 cells was determined after (ip) administration of a dose of 100 mg/kg, ip; type: functional, Mus musculus; conditions: route intraperitoneal
MX1 [15] = test: Antitumor activity against human mammary tumor xenograft MX-1(SRC) cells was determined after (ip) administration of a dose of 120 mg/kg; type: functional
[16] = Antitumor activity against murine melanoma B16 cells was determined after (ip) administration of a dose of 400 mg/kg, ip; type: functional, Mus musculus; conditions: route intraperitoneal
[17] = Antitumor activity against murine melanoma B16 cells was determined after (ip) administration of a dose of 300 mg/kg, ip; type: functional, Mus musculus; conditions: route intraperitoneal
[18] = Antitumor activity against murine melanoma B16 cells was determined after (ip) administration of a dose of 50 mg/kg, ip; type: functional, Mus musculus; conditions: route intraperitoneal
[19] = Antitumor activity against human melanoma xenograft LOX (SC) cells was determined after (ip) administration of a dose of 120 mg/kg; type: functional
[20] = Antitumor activity against human melanoma xenograft LOX (SC) cells was determined after (ip) administration of a dose of 60 mg/kg; type: functional
MX1 [21] = test: Antitumor activity against human mammary tumor xenograft MX-1(SRC) cells was determined after (ip) administration of a dose of 240 mg/kg; type: functional
[22] = Antitumor activity against murine sarcoma M531 cells was determined after (ip) administration of a dose of 120 mg/kg, ip; type: functional, Mus musculus; conditions: route intraperitoneal
[23] = Antitumor activity against human melanoma xenograft LOX (SC) cells was determined after (ip) administration of a dose of 240 mg/kg; type: functional
L1210 [24] = test: […]; type: functional, Mus musculus; conditions: dose 150 mg/kg
In short: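 Murine L1210 leukemia cells were inoculated intraperitoneally into mice. Drug was injected intraperitoneally one day after tumor inoculation. Therapeutic efficacy was read out as % T/C at the stated dose in mg/kg.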

L1210 [25] = test: In vivo inhibition of L1210 murine leukemia cells in mice (ip) at a dose of 240 mg/kg; type: functional, Mus musculus; in short: as §1

SMILES	IC50 (Tubulin)	IC50 (L1210 [1])	T/C (L1210 [4])	also measured
O=c1oc(/C=C/c2ccccc2)nc2c(O)nc(O)nc12	> 40 µM	> 1 µg/mL		T/C (L1210 [2]): 94%
Nn1c(/C=C/c2ccccc2)nc2ccc(Cl)cc2c1=O	> 40 µM	> 1 µg/mL		T/C (L1210 [2]): 90%
Oc1ccc2nc(/C=C/c3ccccc3)nc(O)c2c1	> 40 µM	0.006 µg/mL (≈ 0.0227 µM)		T/C (L1210 [3]): 99%
O=c1[nH]c(=O)c2nc(/C=C/c3ccccc3)nc(O)c2[nH]1	> 40 µM	> 1 µg/mL		T/C (L1210 [2]): 93%
Oc1nc(/C=C/c2ccccc2)nc2sccc12	> 40 µM	> 1 µg/mL	92%	
Oc1nc(/C=C/c2ccccn2)nc2ccc(Cl)cc12	> 40 µM	0.61 µg/mL (≈ 2.15 µM)	91%	
CC(=O)Oc1ccc2nc(/C=C/c3ccccc3)nc(O)c2c1	4 µM	0.3 µg/mL (≈ 0.979 µM)	78%	
CCN(CC)CCCC(C)Nc1nc(/C=C/c2ccccc2)nc2ccc(Cl)cc12 (configuration not stated)	> 40 µM			T/C (L1210 [5]): 105%
Sc1nc(/C=C/c2ccccc2)nc2ccc(Cl)cc12	> 40 µM	> 1 µg/mL		T/C (L1210 [2]): 94%
Oc1nc(/C=C/c2ccccc2)nc2ccc(Br)cc12	2 µM	0.01 µg/mL (≈ 0.0306 µM)		T/C (L1210 [6]): 133%
CN1CCN(c2cc3nc(/C=C/c4ccccc4)nc(O)c3cc2F)CC1	> 40 µM	0.2 µg/mL (≈ 0.549 µM)		T/C (L1210 [2]): 100%
Oc1nc(/C=C/c2ccccc2)nc2cc(Cl)ccc12	17 µM	> 1 µg/mL		
Oc1nc(CC(c2ccccc2)N2CCOCC2)nc2ccc(Cl)cc12 (configuration not stated)	> 40 µM		125%	
COc1ccc2c(O)nc(/C=C/c3ccccc3)nc2c1	5.7 µM	0.001 µg/mL (≈ 0.00359 µM)	100%	
Cc1ccc2nc(/C=C/c3ccccc3)nc(O)c2c1	2 µM	0.02 µg/mL (≈ 0.0762 µM)		T/C (L1210 [6]): 107%
Oc1nc(/C=C/c2ccccc2)nc2cc(N3CCCCC3)c(F)cc12	> 40 µM	0.2 µg/mL (≈ 0.572 µM)	85%	
Oc1nc(/C=C/c2ccccc2)nc2cc(Cl)c(F)cc12	> 40 µM	0.007 µg/mL (≈ 0.0233 µM)		T/C (L1210 [3]): 111%
Oc1nc(/C=C/c2ccccc2)nc2c(Cl)cccc12	> 40 µM	> 1 µg/mL		
Oc1nc(/C=C/c2ccccc2)nc2ccc(F)cc12	5.4 µM	0.05 µg/mL (≈ 0.188 µM)		T/C (L1210 [3]): 129%
Cc1nc(O)c2cc(Cl)ccc2n1	> 40 µM	> 1 µg/mL		
Cn1c(/C=C/c2ccccc2)nc(=O)c2cc(Cl)ccc21	> 40 µM	0.04 µg/mL (≈ 0.135 µM)		T/C (L1210 [2]): 96%

SMILES	IC50 (Tubulin)	IC50 (L1210 [1])	T/C (L1210 [4])	also measured
Oc1nc(/C=C/c2ccccc2)nc2ccc(Cl)cc12	2.5 µM	0.001 µg/mL (≈ 0.00354 µM)		T/C (L1210 [2]): 146%
O=c1c2cc(Cl)ccc2nc2n1NC(c1ccccc1)C2 (configuration not stated)	> 40 µM	> 1 µg/mL		
COc1cc2nc(/C=C/c3ccccc3)nc(O)c2cc1OC	3.3 µM	0.03 µg/mL (≈ 0.0973 µM)	96%	
COc1ccc2nc(/C=C/c3ccccc3)[nH]c(=O)c2c1	2 µM	0.001 µg/mL (≈ 0.00359 µM)		T/C (L1210 [7]): 225%; T/C (P388 [8]): 174%; T/C [9]: 154%; T/C (MX1 [10]): 21%; T/C (L1210 [11]): 158%; T/C (P388 [12]): 135%; T/C [13]: 197% and 141%; T/C [14]: 145%; T/C (MX1 [15]): 16%; T/C [16]: 190%; T/C [17]: 158%; T/C [18]: 129%; T/C (L1210 [2]): 173%; T/C [19]: 142%; T/C [20]: 142%; T/C (MX1 [21]): -81%; T/C [22]: 136%; T/C [23]: 153%
C/C=C/c1nc(O)c2ccccc2n1	> 40 µM	> 1 µg/mL		
Oc1nc(Cc2ccccc2)nc2ccc(Cl)cc12	> 40 µM	> 1 µg/mL		
O=S1(=O)N=C(/C=C/c2ccccc2)Nc2ccccc21	> 40 µM	> 1 µg/mL	91%	
Cc1cccc2nc(/C=C/c3ccccc3)nc(O)c12	> 40 µM	0.03 µg/mL (≈ 0.114 µM)	100%	
Nc1ccccc1C(=O)Oc1ccc2nc(/C=C/c3ccccc3)nc(O)c2c1	> 40 µM	> 1 µg/mL		T/C (L1210 [24]): 99%
Oc1nc(/C=C/c2ccccc2)nc2ccc(I)cc12	1.4 µM	0.3 µg/mL (≈ 0.802 µM)	117%	
Oc1nc(/C=C/c2ccccc2)nc2cccc(Cl)c12	> 40 µM	> 1 µg/mL		T/C (L1210 [3]): 100%
Oc1nc(C#Cc2ccccc2)nc2ccc(Cl)cc12	> 40 µM	0.002 µg/mL (≈ 0.00712 µM)	125%	
O=c1[nH]c(/C=C/c2ccccc2)nc2ccccc12	11 µM	0.02 µg/mL (≈ 0.0806 µM)		T/C (L1210 [25]): 133%
CN1CCN(C(Cc2nc(O)c3cc(Cl)ccc3n2)c2ccccc2)CC1 (configuration not stated)	5.3 µM			T/C (L1210 [3]): 100%
Oc1nc(CCc2ccccc2)nc2ccc(Cl)cc12	7.3 µM	0.01 µg/mL (≈ 0.0351 µM)	113%	
Oc1nc(/C=C/c2ccccc2)nc2ccc3ncccc3c12	> 40 µM	0.4 µg/mL (≈ 1.34 µM)		T/C (L1210 [2]): 95%
CCOc1ccc2nc(/C=C/c3ccccc3)nc(O)c2c1	> 40 µM	0.4 µg/mL (≈ 1.37 µM)		
Nc1ccc2nc(/C=C/c3ccccc3)nc(O)c2c1	> 40 µM	0.6 µg/mL (≈ 2.28 µM)		
Cc1nc(/C=C/c2ccccc2)nc(O)c1C	> 40 µM	> 1 µg/mL		T/C (L1210 [2]): 89%
COc1ccc2nc(CC(c3ccccc3)N3CCCCC3)nc(O)c2c1 (configuration not stated)	14 µM	0.001 µg/mL (≈ 0.00275 µM)		T/C (L1210 [3]): 107%
C/C=C/c1nc(O)c2cc(Cl)ccc2n1	> 40 µM	> 1 µg/mL	95%	

— ChEMBL document CHEMBL1125102, “Synthesis and biological evaluation of 2-styrylquinazolin-4(3H)-ones, a new class of antimitotic anticancer agents which inhibit tubulin polymerization” (J Med Chem, 1990)
